Measurements: ChEMBL document CHEMBL1131456, “Synthesis, pharmacological characterization, and quantitative structure-activity relationship analyses of 3,7,9,9-tetraalkylbispidines: derivatives with specific bradycardic activity” (J Med Chem, 1998)

How the values were obtained:
Cavia porcellus [1] = organism: Cavia porcellus; assay: Selectivity quotient (F75/SR75); format: functional
Outline: (§1)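 Atrial selectivity quotients were calculated from the guinea pig atrial EC values as F75/SR75 and FRP125/SR75.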

Cavia porcellus [2] = organism: Cavia porcellus; assay: Score point for the selectivity versus additional effect FRP.; format: functional
[3] = Selectivity quotient (FRP125/SR75); # # means very low (estimated); format: functional
Rattus norvegicus [4] = assay: In vivo activity in anesthetized rat was measured as the R alpha T-interval of the rat ECG which reflects the time from ventricular excitation to recovery; format: functional, Cardiac ventricle
Outline: (§2)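 Male Wistar rats (280–360 g) under urethane (1.25 g/kg ip), intubated and breathing spontaneously. Femoral arterial pressure was recorded with needle-electrode ECG, analysed every 30 s. Compound was given by continuous femoral-vein infusion at 0.1 mL/min, with concentration raised tenfold every 10 min (3 doses). ED75/ED125 is the dose giving a 25% decrease/increase from the predrug value, reported as the geometric mean of individual EDs.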

Rattus norvegicus [5] = organism: Rattus norvegicus; assay: Score point for the selectivity versus additional effect R&T interval.; format: functional
Cavia porcellus [6] = organism: Cavia porcellus; assay: In vitro activity in guinea pig atria as the functional refractory period (FRP), which is the shortest interval between a double stimulus causing a double contraction.
Outline: (§3)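 Isolated guinea pig atria in oxygenated buffer at 35 °C. Right atria beat spontaneously; left atria were paced at 2 Hz with 1 ms rectangular pulses and isometric contractions were recorded. Cumulative concentration–response curves were run with up to five concentrations. EC75/EC125 is the concentration giving a 25% decrease/increase from the predrug value, reported as the geometric mean of individual ECs.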

Rattus norvegicus [7] = assay: In vivo activity in anesthetized rat was measured as heart rate which provides information on in vivo bradycardic activity; format: functional; outline: as §2
Rattus norvegicus [8] = organism: Rattus norvegicus; assay: Total score (SS)
Rattus norvegicus [9] = organism: Rattus norvegicus; assay: Selectivity quotient (DAP125/HR75)
Rattus norvegicus [10] = organism: Rattus norvegicus; assay: Score value indicates desire effect on heart rate; format: functional
[11] = Partition coefficient (logP); format: physicochemical; details: octanol/water; read-out: logP
Outline: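 Lipophilicity was measured by reversed-phase HPLC. Mobile phase was methanol/0.005 M phosphate buffer pH 4 (60/40) with 0.1% SDS and 0.1 M NaClO4, at 23.0 ± 0.5 °C, with UV detection at 205 nm.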

Cavia porcellus [12] = organism: Cavia porcellus; assay: Score value indicates selectivity versus the decrease in force of contraction; format: functional
Cavia porcellus [13] = organism: Cavia porcellus; assay: Score value indicates decrease of the sinus rate; format: functional
Rattus norvegicus [14] = organism: Rattus norvegicus; assay: Selectivity quotient (R&T125/HR75)
Cavia porcellus [15] = organism: Cavia porcellus; assay: In vitro activity in guinea pig atria was measured as the peak force of contraction (F) of a stimulated left atrium; format: functional; details: Cardiac atrium; outline: as §3
Cavia porcellus [16] = organism: Cavia porcellus; assay: Sum of the scores of decrease of the sinus rate and selectivity versus the decrease in force of contraction; format: functional
Rattus norvegicus [17] = organism: Rattus norvegicus; assay: Score value indicates selectivity against the undesired effect on diastolic blood pressure; format: functional, Artery
Cavia porcellus [18] = organism: Cavia porcellus; assay: Selectivity quotient (FRP125/SR75); format: functional; outline: as §1
Cavia porcellus [19] = organism: Cavia porcellus; assay: In vitro activity in guinea pig atria was measured as rate of spontaneously beating right atrium (SR) which reflects the activity of the sinus node; format: functional; details: Cardiac atrium; outline: as §3
[20] = Selectivity quotient (DAP125/HR75); # means very high (estimated); format: functional
Outline: (§4)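 Male Wistar rats (280–360 g), urethane-anesthetized (1.25 g/kg ip), breathing spontaneously. Femoral artery pressure gave diastolic pressure; subcutaneous needle ECG gave heart rate and RαT interval (R onset to T apex), analyzed every 30 s. Femoral vein infusion at 0.1 mL/min, concentration raised tenfold every 10 min (3 doses). ED75/ED125 (25% change from predrug) were geometric means; quotients DAP125/HR75 and RαT125/HR75.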

[21] = Selectivity quotient (R&T125/HR75); # # means very low (estimated); format: functional; outline: as §4

Row | Compound | Selectivity quotient (Cavia porcellus [1]) | Score (Cavia porcellus [2]) | ED125 (Rattus norvegicus [4]) [µM/kg] | Score (Rattus norvegicus [5]) | EC125 (Cavia porcellus [6]) [µM] | ED75 (Rattus norvegicus [7]) [µM/kg] | total score (SS) (Rattus norvegicus [8]) | Selectivity quotient (Rattus norvegicus [9]) | Score (Rattus norvegicus [10]) | logP [11] | Score (Cavia porcellus [12]) | Score (Cavia porcellus [13]) | Selectivity quotient (Rattus norvegicus [14]) | EC75 (Cavia porcellus [15]) [µM] | Score (Cavia porcellus [16]) | Score (Rattus norvegicus [17]) | Selectivity quotient (Cavia porcellus [18]) | EC75 (Cavia porcellus [19]) [µM] | Selectivity quotient [20] | other results
1 | CCCCCCN1CC2CC(CN(C)C2)C1 | 1 | 6 | 8.4 | 5 | 1.4 | 46 | -2 | 1 | 1 | 3.18 | -5 | 0 | 0.18 | 83.8 | -5 | -3 | – | – | – | Selectivity quotient [3]: very low
2 | CCC1(C)C2CN(CC3CCCCC3)CC1CN(CC1CCCCC1)C2 (centres undefined) | 0.76 | 5 | 5.5 | 3 | 0.68 | – | 4 | – | 4 | 6.65 | -6 | 3 | 0.5 | 4.69 | -3 | 0 | 0.11 | 6.2 | # | –
3 | C1CCC2(C1)C1CN(CC3CC3)CC2CN(CC2CC2)C1 [TEDISAMIL] | 37.6 | 3 | 2.5 | 4 | 0.76 | 5.3 | 5 | – | 5 | 4.19 | 0 | 5 | 0.47 | 49 | 5 | 0 | 0.56 | 1.3 | # | –
4 | CCCCCCN1CC2CN(CCCCCC)CC(C1)C2(CC)CCCC (centres undefined) | 2.32 | 2 | 4 | 6 | 1.27 | – | -3 | 1 | 0 | 8.26 | -4 | 6 | – | 1.39 | 2 | -3 | 2.12 | 0.6 | – | Selectivity quotient [21]: very low
